Assay results from the EternaBench riboswitch data.

Tested on: MS2 coat protein
Assay: apparent Kd, MS2 coat protein; higher = weaker binding; RNA-MaP array; FMN 200 µM where present
Summary of the method: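 SNAP-549-labelled MS2 coat protein, doubled from 0.7 or 1.5 nM to 3 µM, was titrated over designs transcribed by stalled E. coli RNA polymerase on Illumina sequencing-chip clusters. Titrations were run without and then with constant ligand in 100 mM Tris-HCl pH 7.5, 80 mM KCl, 4 mM MgCl2, BSA, DTT, yeast tRNA and Tween-20. The apparent Kd is the median of filtered per-cluster fits to green signal normalised to red-channel RNA signal and control-cluster median Fmax.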

[1] = designed as: ON switch for flavin mononucleotide, no ligand
[2] = ligand present: flavin mononucleotide, designed as: ON switch for flavin mononucleotide
[3] = designed as: OFF switch for flavin mononucleotide, no ligand
[4] = ligand present: flavin mononucleotide, designed as: OFF switch for flavin mononucleotide

Row | Sequence | apparent Kd [1] [nM] | apparent Kd [2] [nM] | apparent Kd [3] [nM] | apparent Kd [4] [nM]
1 | AGUAACAUACUCAACAUGAGGAUCACCCAUGUACUCUCAUGUAAGGAUAUACAAUCGUAUUGAUAGUAGAAGGUACCAAUUAAG | 845 | 685 |  | 
2 | GAUAGGACAGAGAAGGACAUAGCUAGAGAUACUAGCAUAUGAACCUCUACAUGAGGAUCACCCAUGUAGGAUAUCUGUCCUAUC |  |  | 6.07 | 6.21
3 | UCCUUGUUCUGAGGAUAUCCGCGGUUCCCAAAAGGAGAAGGCAGGACAUGAGGAUCACCCAUGUACCCAGAAAACGUGCAGAGU |  |  | 9.85 | 37.4
4 | AAUAUGUUGCAGAAGGUUAUAUUUUUUUAGUACCUCAUGACAUGAGGAUCACCCAUGUAUUUGUUGAAGGAUAUGCAAUAUAUU |  |  | 23.1 | 20.8
5 | AUCAGCUCGUCAGGAUAUACGUCACUGCGGCAGCAGUGUGGUAAGAUCACAUGAGGAUCACCCAUGUAGAAGGGACGAGCUGAU |  |  | 13.1 | 260
6 | ACGUAUCAUGUAGGAUAUGACCCAGGAACUUGGUCAGAAGGACAUGAGGAUCACCCAUGUAGAGUAUGUUAGGAUGACGUAUGC |  |  | 114 | 150
7 | GAGUGACAUGAGGAUCACCCAUGUGAGGAUAUCGGCCGGACCUUGUUAGCUUCCGCCGCGAGAAGGCACAUCGG |  |  | 71.8 | 157
8 | GUAGCAUACCAAGGAUAUUCAGGGCUUGGAUAGACAUGAGGAUCACCCAUGUGGCGAAAGCCUAGGGAGAAGGUGGAAUGCUAC | 16.7 | 15.2 |  | 
9 | AAAAAAAAAAGUCAGGAUAUACAAAUUUUUACAUGAGGAUCACCCAUGUUAAGGAAAAAAAAAAAGUAGAAGGGACAAAAAAAAAA | 27.3 | 17.6 |  | 
10 | CGCCGCACCGGCCUGCGGCAGGGUCAGGAUAUACAUGAGGAUCACCCAUGUGAACGGUGCCCAAUGUAGAAGGGACGAAAAGAA |  |  | 17.8 | 39.5
11 | GCACUGGAUGUAGGAUAUCAGGACGAUAAGUCCUGAGAAGGACAUGAGGAUCACCCAUGUAACCUCUAACCAGUGCAUAAUAUA |  |  | 12.6 | 23.1
12 | GGUUUGCGGCAGGAUAUCCAUCCGCGGUAUGGUGGAGAAGGGCUGACAUGAGGAUCACCCAUGUGCGUCCUGGG |  |  | 26.6 | 38.4
13 | GCCUUAUCAGUCAGGAUAUACAAUAAAAUAAUUAAGUAGAAGGGACAUGAGGAUCACCCAUGUACAUUACAUUG |  |  | 18.6 | 53.5
14 | GGGUACAUCGGAGGAUAUCACGUAAAUACAUGAGGAUCACCCAUGUCGAUGGAGACAUCGGAGAUUGAGAAGGCCGAUGUACCG | 7.6 | 5.33 |  | 
15 | GUAUAUCACUUAGGAUAUCUGUAAUUUAUUGAAACAUGAGGAUCACCCAUGUUCAUAAAUUUAUAGGAGAAGGGAGUGAUAUAC | 4.19 | 4.24 |  | 
16 | CUUUCGUGAGGAUAUCAGUAGUAAAAUAAUAAAAUUACUACUGAGAAGGCACAUGAGGAUCACCCAUGUUCCUC |  |  | 24.4 | 134
17 | UAAUUUAACAAGAAGGCUAACAUGAGGAUCACCCAUGUUGUACAUGGAUAUAGAGGAUAUUGCUAAUAAUUAUUUAUCAUAAUU |  |  | 24.2 | 19.2
18 | AAACGGAUCCGCGGUUGAUGCUAACUAGAAGGGCAGGUCACAUGAGGAUCACCCAUGUAGUAUAUGUAGGAUAUAGGAAGCGUG | 140 | 26.9 |  | 
19 | ACUAAAGAAGGAUAUACUAACGAACCUCAAACAUAGAUAAGACAUGAGGAUCACCCAUGUAGAAGGUCUAGACU |  |  | 44.2 | 37.4
20 | UUUUAACAUGAGGAUCACCCAUGUGAGGAUAUCGAAAUUUAUAUUAAUAUUUUUAUAACGAGAAGGCACAUUUU |  |  | 70.1 | 75.2
21 | UGGUACAAGGGAGGAUAUGGGAAGAUACAUGAGGAUCACCCAUGUUUAAGAAUGCCGAGAGGCAACUAGAAGGCCCUAGUACCU | 506 | 20.4 |  | 
22 | AGUAGUUCAGGAUAUGAUGUAUGUUACAUGAGGAUCACCCAUGUAGGUCCUGGAAAUGUAUCAGAAGGGAAUAUCU |  |  | 108 | 111
23 | GGAAUGAGGCAGGAUAUGGGAGGGAGGACCGGACCAGAAGGGUUGACAUGAGGAUCACCCAUGUAGAGAUCCUC |  |  | 1060 | 724
24 | CACUUAGGCACAUGAGGAUCACCCAUGUCCCGGGAGCCGAGACAGGAUAUGUGCCUCGAAUGUGCACAGAAGGGUCUACUAUGU | 165 | 229 |  | 
25 | AACUUGUCAGGAUAUCUUACAUUUGCAUCAUAGUUACCAUUGGAGAAGGGACAUGAGGAUCACCCAUGUUUGGU |  |  | 41.3 | 39.3
26 | UAAUCGUUGCAGAAGGUUAUUUUUUUAACAAGUCUCUUAACAUGAGGAUCACCCAUGUUUUUGAUGAAGGAUAUGCAACGGUAG |  |  | 5.89 | 6.15
27 | GUCAGCUCGUGAGGAUAUACAACACUGCUUCGGCAAUGUAUUAAGAUCACAUGAGGAUCACCCAUGUAGAAGGCACGAGCUGAU |  |  | 9.99 | 164
28 | CGUAUCGAAGAAGGAUAUCGCAACGACAGCUAGGGCUAUUCUCAACAUGAGGAUCACCCAUGUUGCGAGAAGGUCUGCUAUGCG |  |  | 27.9 | 50.5

Row | Sequence | apparent Kd [1] [nM] | apparent Kd [2] [nM] | apparent Kd [3] [nM] | apparent Kd [4] [nM]
29 | AGCGGCGCAGACCACCGCAAAACCAGAAGGACAUGAGGAUCACCCAUGUAACAAAACAGGGCGAUGUAGGAUAUGGCAGACCCA |  |  | 13 | 13.7
30 | ACAUGAGGAUCACCCAUGUUAAACGAGGAUAUUUGACUGCACAUGAGGUUCGCCCAUGUCCUGCCGAAGAAGGUGUGAAUAAUU | 17.6 | 13.5 |  | 
31 | GUUGUUUCUGAGGAUAUUAUUUUAUUCGAUUGAUAAGAAGGCAGUACAUGAGGAUCACCCAUGUGGGUUGUUUG |  |  | 60.6 | 122
32 | AUGGGUGUACCUUCACAUGAGGAUCACCCAUGUACGGGUGCGCAGGAUAUCCCAAAAGUCAGUAAGGAGAAGGGCGUAUGCCUG |  |  | 312 | 306
33 | AGUAACAGAGGAUAUACUGUUUUAUGUGUUUAUUGUUUUAAACAUGAGGAUCACCCAUGUAGAAGGCUGAAUAA |  |  | 30.9 | 26.9
34 | GAUCCUUAAGUCAGGAUAUCAAGCAAACUCUAAAUUGAGAAGGGACAUGAGGAUCACCCAUGUCACCGAAAUAA |  |  | 14.7 | 16.2
35 | CUGAUGUGAGGAUAUCUAAAAGAAACUGGGCAAAAUACCAGAGAGAAGGCACAUGAGGAUCACCCAUGUAACGA |  |  | 19.1 | 69.5
36 | GCCUCACAUGAGGAUCACCCAUGUCAGGAUAUGGACUCGAGGGUCUUGGAAGACUGGGCCAGAAGGGACUAUGG |  |  | 57 | 83
37 | AUGAGGUCAGGAUAUGCAUGGCGGGACUUGCGUCGUGGCGUGCAGAAGGGACAUGAGGAUCACCCAUGUGGAGU |  |  | 152 | 218
38 | GGGUACAUCGGAGGAUAUCAUGUAAAUACAUGAGGAUCACCCAUGUCGAUGGAGACAUCGGAGAUUGAGAAGGCGGAUGUACCG | 309 | 23.1 |  | 
39 | GCCAUGUCAGGAUAUAAGCUGUUGCCGAACGGUCAACACAAUUAGAAGGGACAUGAGGAUCACCCAUGUCCGAG |  |  | 18.5 | 20.3
40 | GAGUAGUUAAAAGGAUAUUGAUUAUUGUAGGAUCAAGAAGGUUUUAACAUGAGGAUCACCCAUGUAGGACUAUUCCUGUGAAAA | 15.6 | 12.7 |  | 
41 | UACGUACAGAAGUACGCCGGGUCCAGAAGGGACAUGAGGAUCACCCAUGUACCGUUGAUUGCUUGUCAGGAUAUGGACCCGGCC |  |  | 7.1 | 27.4
42 | AGUACAUCAGGAUAUACAUGGAAGAUCAUUAUGACCCAUCUACAUGAGGAUCACCCAUGUAGAAGGGAUGUACA |  |  | 24.6 | 16.9
43 | AAAGAAACAGGAUAUGUAGGCUGCGACAUGAGGAUCACCCAUGUGUCGGUAUACAGUCCUAUAGAAGGGUUAUGAC |  |  | 15.5 | 20.1
44 | ACAAGAUCAGGAUAUACAUGAGGAUCACCCAUGUGUAUCAAAAGGGAACUUUCUUAAUGUAGAAGGGAUCUUGU |  |  | 14.7 | 22.3
45 | GGAGGACAUGAGGAUCACCCAUGUGGAUGAACGCUAGGAUAUGCGUGCAGGAAGAGUGGAGCAGAAGGAGUGGGAU | 26.4 | 19.3 |  | 
46 | GGAUAGGACAGAGGAUAUACGUGCUAGAGAUACUAGCUAAAUUUCCUCACAUGAGGAUCACCCAUGUAGAAGGCUGUCCUAUCG |  |  | 15 | 412
47 | AAUGGGUGUGUGAGGAUAUACGAUGGCAGUUGCCAGUAGAAGGUACAUGAGGAUCACCCAUGUGUCCAAAAGUG |  |  | 13.2 | 16
48 | UUGGGUUUGGGAGGAUAUGGGUAAAAUAAAGUACUAGAAGGCUUAAAUUAUUUUAUAGUUGUAUUACAUGAGGAUCACCCAUGU | 13.6 | 10.4 |  | 
49 | GGGCCCGGAGGAUAUACAAUGGGCCCGGGAAAUUGGGCCCUACAUGAGGAUCACCCAUGUAGAAGGUUGGGCCC |  |  | 12.8 | 13.6
50 | CUGCUCCGUGUAGGAUAUCCCGGCAACCAAUCGGGAGAAGGACAUGAGGAUCACCCAUGUAUGUUAUUAUCACGUGAAGCGUCC |  |  | 23.1 | 30.1
51 | CGCUACUACCAGAAGGACAUGAGGAUCACCCAUGUAGGAUAUGGGUUACACGUUCCUGUGUAUUGUUACUACGCUACGUAUGCG | 168 | 11.9 |  | 
52 | GCCGGGUCAGGAUAUGGGCCCGGGCCCGAAAGGGCCCGGGCCCAGAAGGGACAUGAGGAUCACCCAUGUCCGGC |  |  | 19.5 | 16.5
53 | CUAGCCCAGCCCGCCUAGUUCGGGAGAAGGAGGAGACAUGAGGAUCACCCAUGUGGCCUUAUCUCCUAGGAUAUCCCGGCGGGA |  |  | 5.56 | 21.6
54 | GUCAGCUCGUGAGGAUAUACAUGUGCUGGAGACAGCACUAAUUAAUUCACAUGAGGAUCACCCAUGUAGAAGGCACGAGCUGAU |  |  | 16.2 | 19.6
55 | UAUAUAUAGUAAGGAUAUGUAUUAAAUUUAUAAACAGAAGGUACUGACAUGAGGAUCACCCAUGUUUUAGUGUGGGCAUGUAGA |  |  | 99.6 | 148
